Laboratory results taken from ChEMBL document CHEMBL4184148 (Bioorg Med Chem Lett, 2017).

Legend:
[1] = tested on: Tyrosine-protein kinase ABL1 (Homo sapiens), P00519 [H396P]; assay: Binding affinity to human non-phosphorylated ABL1 H396P mutant (S229 to K512 residues) expressed in HEK293 cells at 1 uM by Kinomescan method relative to control; format: cell-based
[2] = tested on: Tyrosine-protein kinase ABL1 (Homo sapiens), P00519 [T315I]; assay: Binding affinity to human non-phosphorylated ABL1 T315I mutant (S229 to K512 residues) expressed in HEK293 cells at 1 uM by Kinomescan method relative to control; format: cell-based
[3] = tested on: Tyrosine-protein kinase ABL1 (Homo sapiens), P00519 [T315I]; assay: Binding affinity to human phosphorylated ABL1 T315I mutant (S229 to K512 residues) expressed in HEK293 cells at 1 uM by Kinomescan method relative to control; format: cell-based
[4] = tested on: ALK tyrosine kinase receptor (Homo sapiens), Q9UM73 [C1156Y]; assay: Binding affinity to wild-type human partial length ALK C1156Y mutant (I1088 to E1409 residues) expressed in HEK293 cells at 1 uM by Kinomescan method relative to control; format: cell-based
[5] = molecular target: Cyclin-dependent kinase 11A (Homo sapiens) (UniProt Q9UQ88); assay: Binding affinity to wild-type human partial length CDC2L2 (D391 to K730 residues) expressed in Escherichia coli BL21 at 1 uM by Kinomescan method relative to control
[6] = molecular target: Cyclin-dependent kinase 5 (Homo sapiens) (UniProt Q00535); assay: Binding affinity to wild-type human full length CDK5 (M1 to P292 residues) expressed in Escherichia coli BL21 at 1 uM by Kinomescan method relative to control
Sequence of Cyclin-dependent kinase 5 (Homo sapiens) (Q00535 whole entry, looked up, the tested form may be a part): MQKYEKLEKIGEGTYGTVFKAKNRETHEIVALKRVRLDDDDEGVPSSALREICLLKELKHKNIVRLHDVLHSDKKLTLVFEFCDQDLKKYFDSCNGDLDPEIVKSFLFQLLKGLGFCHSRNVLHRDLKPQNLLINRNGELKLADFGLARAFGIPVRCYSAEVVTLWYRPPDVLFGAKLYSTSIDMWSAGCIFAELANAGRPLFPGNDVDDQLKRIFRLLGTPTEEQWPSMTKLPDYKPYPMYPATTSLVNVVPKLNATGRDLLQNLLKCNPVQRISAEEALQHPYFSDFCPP
How it was run: (§1)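 Run as one kinome-wide competition binding panel with each compound at a single fixed concentration. Results were plotted as a kinome-wide selectivity map.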

[7] = molecular target: Cyclin-dependent kinase 8 (Homo sapiens) (UniProt P49336); assay: Binding affinity to wild-type human partial length CDK8 (M1 to T360 residues) expressed in Escherichia coli BL21 at 1 uM by Kinomescan method relative to control
[8] = molecular target: Ephrin type-A receptor 5 (Homo sapiens) (UniProt P54756); assay: Binding affinity to wild-type human partial length EPHA5 (T627 to V930 residues) expressed in Escherichia coli BL21 at 1 uM by Kinomescan method relative to control
[9] = molecular target: Ephrin type-B receptor 4 (Homo sapiens) (UniProt P54760); assay: Binding affinity to wild-type human partial length EPHB4 (H585 to G892 residues) expressed in Escherichia coli BL21 at 1 uM by Kinomescan method relative to control
[10] = tested on: Receptor-type tyrosine-protein kinase FLT3 (Homo sapiens), P36888 [UNDEFINED MUTATION]; assay: Binding affinity to human partial length FLT3 ITD/F691L double mutant expressed in Escherichia coli BL21 at 1 uM by Kinomescan method relative to control
[11] = molecular target: Rhodopsin kinase GRK7 (Homo sapiens) (UniProt Q8WTQ7); assay: Binding affinity to wild-type human full length GRK7 (M1 to L553 residues) expressed in HEK293 cells at 1 uM by Kinomescan method relative to control; format: cell-based; how it was run: as §1
[12] = molecular target: Inhibitor of nuclear factor kappa-B kinase subunit epsilon (Homo sapiens) (UniProt Q14164); assay: Binding affinity to wild-type human full length IKK-epsilon (M1 to V716 residues) expressed in HEK293 cells at 1 uM by Kinomescan method relative to control; format: cell-based
[13] = molecular target: LIM domain kinase 1 (Homo sapiens) (UniProt P53667); assay: Binding affinity to wild-type human full length LIMK1 (M1 to D647 residues) expressed in Escherichia coli BL21 at 1 uM by Kinomescan method relative to control; how it was run: as §1
[14] = molecular target: Serine/threonine-protein kinase 10 (Homo sapiens) (UniProt O94804); assay: Binding affinity to wild-type human partial length LOK (E16 to V314 residues) expressed in Escherichia coli BL21 at 1 uM by Kinomescan method relative to control
Sequence of Serine/threonine-protein kinase 10 (Homo sapiens) (O94804 whole entry, looked up, the tested form may be a part): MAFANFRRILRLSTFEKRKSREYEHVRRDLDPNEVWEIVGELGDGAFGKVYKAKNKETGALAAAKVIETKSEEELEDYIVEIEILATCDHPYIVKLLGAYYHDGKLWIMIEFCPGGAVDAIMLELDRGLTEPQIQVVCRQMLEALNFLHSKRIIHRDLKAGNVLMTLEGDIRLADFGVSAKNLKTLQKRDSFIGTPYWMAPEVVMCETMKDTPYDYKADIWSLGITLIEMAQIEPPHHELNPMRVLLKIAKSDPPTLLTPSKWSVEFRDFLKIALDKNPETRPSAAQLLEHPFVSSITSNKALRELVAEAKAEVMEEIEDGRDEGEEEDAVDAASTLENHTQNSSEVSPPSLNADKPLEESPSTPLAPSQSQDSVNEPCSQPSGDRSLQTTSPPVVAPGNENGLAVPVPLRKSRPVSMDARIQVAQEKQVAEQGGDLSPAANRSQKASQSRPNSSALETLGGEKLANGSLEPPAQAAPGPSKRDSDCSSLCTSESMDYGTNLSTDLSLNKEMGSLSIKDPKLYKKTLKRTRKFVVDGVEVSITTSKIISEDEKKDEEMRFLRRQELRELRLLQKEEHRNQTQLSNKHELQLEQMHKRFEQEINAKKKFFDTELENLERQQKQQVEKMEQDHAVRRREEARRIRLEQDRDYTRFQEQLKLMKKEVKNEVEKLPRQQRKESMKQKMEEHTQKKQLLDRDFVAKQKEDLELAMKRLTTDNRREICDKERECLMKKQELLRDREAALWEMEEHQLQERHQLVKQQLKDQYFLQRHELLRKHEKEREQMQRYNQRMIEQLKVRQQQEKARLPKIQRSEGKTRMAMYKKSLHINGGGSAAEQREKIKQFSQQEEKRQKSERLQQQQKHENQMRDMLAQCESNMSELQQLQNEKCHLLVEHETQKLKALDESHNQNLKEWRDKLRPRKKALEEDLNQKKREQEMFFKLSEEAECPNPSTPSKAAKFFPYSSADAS

[15] = molecular target: Serine/threonine-protein kinase MRCK alpha (Homo sapiens) (UniProt Q5VT25); assay: Binding affinity to wild-type human partial length MRCKA (L57 to V418 residues) expressed in Escherichia coli BL21 at 1 uM by Kinomescan method relative to control
[16] = molecular target: Myosin light chain kinase, smooth muscle (Homo sapiens) (UniProt Q15746); assay: Binding affinity to wild-type human full length MYLK (M854 to E1845 residues) expressed in HEK293 cells at 1 uM by Kinomescan method relative to control; format: cell-based; how it was run: as §1
Sequence of Myosin light chain kinase, smooth muscle (Homo sapiens) (Q15746 whole entry, the tested form may be a part): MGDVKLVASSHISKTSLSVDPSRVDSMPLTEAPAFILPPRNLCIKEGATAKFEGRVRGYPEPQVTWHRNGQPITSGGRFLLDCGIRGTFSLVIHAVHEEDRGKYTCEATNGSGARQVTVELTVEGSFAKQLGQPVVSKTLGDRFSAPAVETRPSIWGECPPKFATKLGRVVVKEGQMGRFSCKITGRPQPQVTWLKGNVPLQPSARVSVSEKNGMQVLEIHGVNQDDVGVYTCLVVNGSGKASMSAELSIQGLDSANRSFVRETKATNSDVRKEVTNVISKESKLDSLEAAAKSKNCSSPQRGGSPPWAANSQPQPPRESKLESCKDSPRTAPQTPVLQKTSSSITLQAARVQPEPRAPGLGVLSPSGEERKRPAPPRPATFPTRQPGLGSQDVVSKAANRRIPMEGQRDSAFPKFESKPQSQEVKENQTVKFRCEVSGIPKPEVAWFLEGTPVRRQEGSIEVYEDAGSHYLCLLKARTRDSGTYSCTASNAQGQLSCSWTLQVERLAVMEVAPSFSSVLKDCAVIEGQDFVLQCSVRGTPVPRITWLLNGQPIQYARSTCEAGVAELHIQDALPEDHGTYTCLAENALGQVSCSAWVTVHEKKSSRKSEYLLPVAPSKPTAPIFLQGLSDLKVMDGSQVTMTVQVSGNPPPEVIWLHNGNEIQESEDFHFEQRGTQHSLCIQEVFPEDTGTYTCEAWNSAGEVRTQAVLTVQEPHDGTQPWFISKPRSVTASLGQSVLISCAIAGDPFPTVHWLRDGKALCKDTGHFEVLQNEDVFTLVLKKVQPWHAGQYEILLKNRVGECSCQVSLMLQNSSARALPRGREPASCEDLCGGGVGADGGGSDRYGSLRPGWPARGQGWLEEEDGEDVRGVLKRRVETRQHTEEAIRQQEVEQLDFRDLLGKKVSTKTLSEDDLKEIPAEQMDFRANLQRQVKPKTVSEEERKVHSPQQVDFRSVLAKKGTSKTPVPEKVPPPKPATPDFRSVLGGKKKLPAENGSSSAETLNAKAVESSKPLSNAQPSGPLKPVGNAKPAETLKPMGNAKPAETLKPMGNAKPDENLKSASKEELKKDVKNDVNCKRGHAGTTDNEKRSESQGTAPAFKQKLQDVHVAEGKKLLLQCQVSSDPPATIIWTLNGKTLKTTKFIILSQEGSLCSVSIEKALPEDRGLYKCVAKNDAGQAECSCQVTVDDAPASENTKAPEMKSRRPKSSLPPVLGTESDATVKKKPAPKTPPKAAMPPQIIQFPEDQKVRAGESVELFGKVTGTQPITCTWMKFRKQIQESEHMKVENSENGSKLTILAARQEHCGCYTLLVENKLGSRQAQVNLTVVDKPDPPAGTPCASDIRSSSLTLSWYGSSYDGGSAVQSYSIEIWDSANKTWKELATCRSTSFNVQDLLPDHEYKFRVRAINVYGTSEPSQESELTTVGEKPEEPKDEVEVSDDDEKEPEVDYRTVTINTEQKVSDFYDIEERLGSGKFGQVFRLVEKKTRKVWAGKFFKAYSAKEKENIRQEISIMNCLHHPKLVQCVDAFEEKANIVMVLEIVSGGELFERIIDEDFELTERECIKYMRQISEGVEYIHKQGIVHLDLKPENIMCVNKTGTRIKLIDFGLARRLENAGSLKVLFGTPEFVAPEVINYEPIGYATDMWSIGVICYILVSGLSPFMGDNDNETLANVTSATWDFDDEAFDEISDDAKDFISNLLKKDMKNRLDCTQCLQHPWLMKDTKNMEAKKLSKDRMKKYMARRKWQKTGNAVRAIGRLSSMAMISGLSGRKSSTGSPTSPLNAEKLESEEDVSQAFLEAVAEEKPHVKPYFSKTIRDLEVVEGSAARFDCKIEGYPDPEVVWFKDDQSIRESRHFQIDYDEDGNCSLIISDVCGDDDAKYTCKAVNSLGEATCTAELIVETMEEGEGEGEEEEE

[17] = molecular target: Mitogen-activated protein kinase kinase kinase 14 (Homo sapiens) (UniProt Q99558); assay: Binding affinity to wild-type human partial length NIK (L318 to P947 residues) expressed in HEK293 cells at 1 uM by Kinomescan method relative to control; format: cell-based
[18] = molecular target: Serine/threonine-protein kinase PAK 1 (Homo sapiens) (UniProt Q13153); assay: Binding affinity to wild-type human partial length PAK1 (S149 to H545 residues) expressed in Escherichia coli BL21 at 1 uM by Kinomescan method relative to control
[19] = molecular target: Serine/threonine-protein kinase PAK 4 (Homo sapiens) (UniProt O96013); assay: Binding affinity to wild-type human partial length PAK4 (Q144 to R438 residues) expressed in Escherichia coli BL21 at 1 uM by Kinomescan method relative to control
[20] = molecular target: Phosphatidylinositol 3-kinase C2 domain-containing subunit gamma (Homo sapiens) (UniProt O75747); assay: Binding affinity to wild-type human partial length PIK3C2G (M1 to I1446 residues) expressed in HEK293 cells at 1 uM by Kinomescan method relative to control; format: cell-based
Sequence of Phosphatidylinositol 3-kinase C2 domain-containing subunit gamma (Homo sapiens) (O75747 whole entry, the tested form may be a part): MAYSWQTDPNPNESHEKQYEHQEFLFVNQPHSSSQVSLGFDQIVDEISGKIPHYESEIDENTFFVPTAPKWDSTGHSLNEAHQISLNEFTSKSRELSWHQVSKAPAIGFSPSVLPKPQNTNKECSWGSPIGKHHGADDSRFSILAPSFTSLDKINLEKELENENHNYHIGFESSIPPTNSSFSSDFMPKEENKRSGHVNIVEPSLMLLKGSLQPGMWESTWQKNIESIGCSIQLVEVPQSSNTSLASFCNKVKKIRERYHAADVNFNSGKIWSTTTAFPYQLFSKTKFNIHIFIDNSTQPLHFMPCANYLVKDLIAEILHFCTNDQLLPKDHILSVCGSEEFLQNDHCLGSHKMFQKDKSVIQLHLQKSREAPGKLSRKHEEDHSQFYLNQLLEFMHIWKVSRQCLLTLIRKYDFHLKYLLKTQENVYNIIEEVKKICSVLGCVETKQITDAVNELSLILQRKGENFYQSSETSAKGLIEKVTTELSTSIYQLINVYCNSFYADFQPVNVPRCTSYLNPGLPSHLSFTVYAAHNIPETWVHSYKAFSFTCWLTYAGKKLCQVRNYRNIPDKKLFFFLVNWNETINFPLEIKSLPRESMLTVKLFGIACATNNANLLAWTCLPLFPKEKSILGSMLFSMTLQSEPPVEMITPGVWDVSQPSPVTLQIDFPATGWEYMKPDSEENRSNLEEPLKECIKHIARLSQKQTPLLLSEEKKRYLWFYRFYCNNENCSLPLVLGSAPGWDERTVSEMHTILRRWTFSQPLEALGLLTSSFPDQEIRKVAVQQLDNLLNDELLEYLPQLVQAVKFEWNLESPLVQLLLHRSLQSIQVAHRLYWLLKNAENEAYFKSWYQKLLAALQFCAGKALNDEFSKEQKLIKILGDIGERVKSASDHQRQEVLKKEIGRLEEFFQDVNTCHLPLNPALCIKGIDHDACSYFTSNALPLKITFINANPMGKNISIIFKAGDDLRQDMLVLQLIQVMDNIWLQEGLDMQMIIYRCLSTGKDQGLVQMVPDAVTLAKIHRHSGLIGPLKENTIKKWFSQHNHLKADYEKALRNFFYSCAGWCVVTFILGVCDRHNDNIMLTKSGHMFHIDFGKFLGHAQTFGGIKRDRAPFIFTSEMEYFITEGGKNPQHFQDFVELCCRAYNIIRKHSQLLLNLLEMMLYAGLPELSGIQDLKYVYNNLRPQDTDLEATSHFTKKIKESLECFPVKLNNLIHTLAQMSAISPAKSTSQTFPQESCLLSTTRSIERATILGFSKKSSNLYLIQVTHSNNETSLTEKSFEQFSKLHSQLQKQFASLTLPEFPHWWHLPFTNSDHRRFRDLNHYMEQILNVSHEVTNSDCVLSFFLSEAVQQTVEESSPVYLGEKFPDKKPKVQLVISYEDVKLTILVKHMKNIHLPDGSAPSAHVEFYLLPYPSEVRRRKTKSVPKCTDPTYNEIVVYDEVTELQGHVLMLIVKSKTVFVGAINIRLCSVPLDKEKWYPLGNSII

[21] = molecular target: Phosphatidylinositol 4-kinase beta (Homo sapiens) (UniProt Q9UBF8); assay: Binding affinity to wild-type human full length PIK4CB (M1 to M828 residues) expressed in HEK293 cells at 1 uM by Kinomescan method relative to control; format: cell-based
How it was run: (§2)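 Kinome-wide competition binding panel run by an outside provider, with each compound tested at a single concentration. Activity is read against the kinase panel.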

[22] = molecular target: Serine/threonine-protein kinase RIO1 (Homo sapiens) (UniProt Q9BRS2); assay: Binding affinity to wild-type human full length RIOK1 (M1 to K568 residues) expressed in Escherichia coli BL21 at 1 uM by Kinomescan method relative to control
[23] = molecular target: Ribosomal protein S6 kinase alpha-3 (Homo sapiens) (UniProt P51812); assay: Binding affinity to wild-type human partial length C-terminal RSK3 kinase domain 2 (V403 to K700 residues) expressed in Escherichia coli BL21 at 1 uM by Kinomescan method relative to control
[24] = molecular target: Serine/threonine-protein kinase tousled-like 1 (Homo sapiens) (UniProt Q9UKI8); assay: Binding affinity to wild-type human partial length TLK1 (K447 to A754 residues) expressed in Escherichia coli BL21 at 1 uM by Kinomescan method relative to control
[25] = molecular target: Serine/threonine-protein kinase 32B (Homo sapiens) (UniProt Q9NY57); assay: Binding affinity to wild-type human full length YANK2 (M1 to S414 residues) expressed in Escherichia coli BL21 at 1 uM by Kinomescan method relative to control; how it was run: as §2
Sequence of Serine/threonine-protein kinase 32B (Homo sapiens) (Q9NY57 whole entry, the tested form may be a part): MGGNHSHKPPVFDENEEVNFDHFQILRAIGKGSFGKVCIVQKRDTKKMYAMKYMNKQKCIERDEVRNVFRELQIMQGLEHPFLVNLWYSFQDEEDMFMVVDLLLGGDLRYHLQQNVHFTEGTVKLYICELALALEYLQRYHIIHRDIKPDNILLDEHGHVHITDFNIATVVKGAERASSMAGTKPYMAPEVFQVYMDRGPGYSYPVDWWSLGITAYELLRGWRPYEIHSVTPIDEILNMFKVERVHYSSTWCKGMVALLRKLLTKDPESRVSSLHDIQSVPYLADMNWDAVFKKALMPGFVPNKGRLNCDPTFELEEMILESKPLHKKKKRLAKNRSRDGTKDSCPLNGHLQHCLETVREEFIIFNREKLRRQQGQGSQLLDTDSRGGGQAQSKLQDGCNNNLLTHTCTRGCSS

Compound	Activity [1]	Activity [2]	Activity [3]	Activity [4]	Activity [5]	Activity [6]	Activity [7]	Activity [8]	Activity [9]	Activity [10]	Activity [11]	Activity [12]	Activity [13]	Activity [14]	Activity [15]	Activity [16]	Activity [17]	Activity [18]	Activity [19]	Activity [20]	also measured
CCC(=O)Nc1ccc(C(=O)Nc2ccc(Nc3ncc4c(n3)N(C)c3ccc(C)cc3C(=O)N4C)cc2)cc1	62%	81%	100%	100%	88%	87%	100%	94%	100%	68%	87%	68%	70%	78%	100%	78%	100%	94%	98%	81%	Activity [21]: 88%; Activity [22]: 68%; Activity [23]: 85%; Activity [24]: 99%; Activity [25]: 100%
C=CC(=O)Nc1ccc(C(=O)Nc2ccc(Nc3ncc4c(n3)N(C)c3ccc(C)cc3C(=O)N4C)cc2)cc1	84%	100%	99%	94%	100%	99%	78%	100%	95%	100%	93%	88%	100%	100%	94%	89%	99%	93%	97%	71%	Activity [21]: 80%; Activity [22]: 84%; Activity [23]: 100%; Activity [24]: 94%; Activity [25]: 100%
